Experimental data from ChEMBL document CHEMBL4834454 (Bioorg Med Chem, 2021).

Legend:
Cannabinoid receptor 1 [1] = target: T1, Cannabinoid receptor 1 (Homo sapiens, UniProt P21554); experiment: Agonist activity at human CB1 receptor expressed in CHO-RD-HGA16 cells overexpressing Galpha16 assessed as stimulation of calcium mobilization measured every 1 sec for 90 secs by Calcium-3 dye based FLIPR assay relative to Emax of CP55940; assay type: functional, cell-based; conditions: time 90.0 sec
Method in brief: (§1)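 Agonist screen. […] They were pretreated with vehicle (BSA/DMSO/EtOH buffer) for 15 min, and a single concentration of test compound was added at 10 s. Fluorescence (485/525 nm) was read for 90 s. RFU is expressed as % of CP55,940 Emax RFU. Line 1 uses hCB1 cells; line 2 uses hCB2 cells.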

Cannabinoid receptor 2 [2] = target: T2, Cannabinoid receptor 2 (Homo sapiens, UniProt P34972); experiment: Antagonist activity at human CB2 receptor expressed in CHO-RD-HGA16 cells overexpressing Galpha16 assessed as inhibition of CP55940-stimulated calcium mobilization at 10 uM preincubated for 15 mins followed by agonist addition and measured every 1 sec for 90 secs by Calcium-3 dye based FLIPR assay; assay type: functional, cell-based; conditions: time 990.0 sec
T2 sequence (P34972 whole entry): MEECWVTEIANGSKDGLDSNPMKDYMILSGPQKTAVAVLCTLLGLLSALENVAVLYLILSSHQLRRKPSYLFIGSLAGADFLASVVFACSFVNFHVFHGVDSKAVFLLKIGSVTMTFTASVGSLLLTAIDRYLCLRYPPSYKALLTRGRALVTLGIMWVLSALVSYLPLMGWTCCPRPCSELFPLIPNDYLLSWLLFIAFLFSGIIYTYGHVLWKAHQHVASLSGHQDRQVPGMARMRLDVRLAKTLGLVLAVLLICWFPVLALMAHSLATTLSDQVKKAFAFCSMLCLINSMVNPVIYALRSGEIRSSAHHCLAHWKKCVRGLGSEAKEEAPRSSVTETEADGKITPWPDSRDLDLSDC

Cannabinoid receptor 2 [3] = target: T2, Cannabinoid receptor 2; experiment: Antagonist activity at human CB2 receptor expressed in CHO-RD-HGA16 cells overexpressing Galpha16 assessed as inhibition of CP55940-stimulated calcium mobilization preincubated for 15 mins followed by agonist addition and measured every 1 sec for 90 secs by Calcium-3 dye based FLIPR assay; assay type: functional, cell-based
Cannabinoid receptor 2 [4] = target: T2, Cannabinoid receptor 2; experiment: Agonist activity at human CB2 receptor expressed in CHO-RD-HGA16 cells overexpressing Galpha16 assessed as stimulation of calcium mobilization measured every 1 sec for 90 secs by Calcium-3 dye based FLIPR assay relative to Emax of CP55940; assay type: functional, cell-based; conditions: time 90.0 sec; method in brief: as §1
Cannabinoid receptor 1 [5] = target: T1, Cannabinoid receptor 1; experiment: Allosteric antagonist activity at human CB1 receptor expressed in CHO-RD-HGA16 cells overexpressing Galpha16 assessed as inhibition of CP55940-stimulated calcium mobilization preincubated for 15 mins followed by agonist addition and measured every 1 sec for 90 secs by Calcium-3 dye based FLIPR assay; assay type: functional, cell-based
Cannabinoid receptor 1 [6] = target: T1, Cannabinoid receptor 1; experiment: biochemical
Cannabinoid receptor 1 [7] = target: T1, Cannabinoid receptor 1; experiment: Allosteric antagonist activity at N-terminal 3HA-tagged human CB1 receptor expressed in HEK293 cells assessed as reduction in CP55940-stimulated inhibition of forskolin-induced cAMP accumulation measured for 20 mins by BRET assay; assay type: functional, cell-based

T1 sequence (P21554 whole entry): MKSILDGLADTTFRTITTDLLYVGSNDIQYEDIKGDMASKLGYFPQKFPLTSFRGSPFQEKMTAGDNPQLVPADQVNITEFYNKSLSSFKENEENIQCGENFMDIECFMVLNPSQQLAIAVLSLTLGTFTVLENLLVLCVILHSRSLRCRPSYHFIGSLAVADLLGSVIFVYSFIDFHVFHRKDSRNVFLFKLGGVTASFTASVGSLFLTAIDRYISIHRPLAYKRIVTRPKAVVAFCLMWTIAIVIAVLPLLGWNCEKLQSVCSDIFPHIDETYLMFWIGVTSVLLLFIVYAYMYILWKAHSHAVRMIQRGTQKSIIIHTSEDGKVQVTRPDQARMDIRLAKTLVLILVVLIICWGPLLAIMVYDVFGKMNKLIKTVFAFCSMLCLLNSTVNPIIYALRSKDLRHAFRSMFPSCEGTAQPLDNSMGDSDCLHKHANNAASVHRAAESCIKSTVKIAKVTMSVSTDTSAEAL

Compound | Activity (Cannabinoid receptor 1 [1]) [%] | inhibition (Cannabinoid receptor 2 [2]) [%] | IC50 (Cannabinoid receptor 2 [3]) [µM] | Activity (Cannabinoid receptor 2 [4]) [%] | IC50 (Cannabinoid receptor 1 [5]) [µM] | IC50 (Cannabinoid receptor 1 [6]) [µM] | IC50 (Cannabinoid receptor 1 [7]) [µM]
O=C(NCCN1CCOCC1)Nc1ccc(Cl)cc1 | < 30 | < 50 | > 10 | < 10 | – | – | –
O=C(NCCc1ccsc1)Nc1ccc(Cl)cc1 | < 30 | < 50 | > 10 | < 10 | – | – | –
CN1CCN(CCNC(=O)Nc2ccc(Cl)cc2)CC1 | < 30 | < 50 | > 10 | < 10 | – | – | –
CCN(CC)c1ccc(CCNC(=O)Nc2ccc(Cl)cc2)cc1 | < 30 | < 50 | > 10 | < 10 | 3.16 | – | –
CC(=O)NCCNC(=O)Nc1ccc(Cl)cc1 | < 30 | < 50 | > 10 | < 10 | 1.58 | – | –
O=C(NCC1(c2ccccc2)CC1)Nc1ccc(Cl)cc1 | < 30 | < 50 | > 10 | < 10 | 5.01 | – | –
O=C(Nc1ccc(Cl)cc1)NC1(Cc2ccccc2)CC1 | < 30 | < 50 | > 10 | < 10 | – | – | –
O=C(NCc1ccccc1)Nc1ccc(Cl)cc1 | < 30 | < 50 | > 10 | < 10 | – | – | –
CN(C)c1ccc(CCNC(=O)Nc2ccc(Cl)cc2)cc1 | < 30 | < 50 | > 10 | < 10 | 0.251 | 15.8 | 2.51
O=C(NCCc1ccc(N2CCCCC2)cc1)Nc1ccc(Cl)cc1 | – | < 50 | > 10 | < 10 | 0.794 | 1.26 | –
O=C(NCCc1cccs1)Nc1ccc(Cl)cc1 | < 30 | < 50 | > 10 | < 10 | – | – | –
O=C(NCCc1ccccc1)Nc1ccc(Cl)cc1 | – | < 50 | > 10 | < 10 | 0.2 | 6.31 | 3.16
CC(C)(Cc1ccccc1)NC(=O)Nc1ccc(Cl)cc1 | < 30 | < 50 | > 10 | < 10 | – | – | –
O=C(NCCc1ccncc1)Nc1ccc(Cl)cc1 | < 30 | < 50 | > 10 | < 10 | – | – | –

The next lines start with results.

Activity (Cannabinoid receptor 1 [1]) [%] | inhibition (Cannabinoid receptor 2 [2]) [%] | IC50 (Cannabinoid receptor 2 [3]) [µM] | Activity (Cannabinoid receptor 2 [4]) [%] | IC50 (Cannabinoid receptor 1 [5]) [µM] | Compound | IC50 (Cannabinoid receptor 1 [6]) [µM] | IC50 (Cannabinoid receptor 1 [7]) [µM]
< 30 | < 50 | > 10 | < 10 | – | O=C(NCCN1CCCCC1)Nc1ccc(Cl)cc1 | – | –
< 30 | < 50 | > 10 | < 10 | 0.794 | O=C(NCCc1ccc(N2CCCC2)cc1)Nc1ccc(Cl)cc1 | 39.8 | –
< 30 | < 50 | > 10 | < 10 | – | Cc1ccc(CCNC(=O)Nc2ccc(Cl)cc2)o1 | – | –
< 30 | – | > 10 | < 10 | – | O=C(Nc1ccc(Cl)cc1)Nc1cccc(-c2cccc(N3CCCC3)n2)c1 | – | –
< 30 | < 50 | > 10 | < 10 | 3.98 | O=C(NCCc1ccccn1)Nc1ccc(Cl)cc1 | – | –
< 30 | < 50 | > 10 | < 10 | 3.98 | O=C(NCCCc1ccccc1)Nc1ccc(Cl)cc1 | – | –
< 30 | < 50 | > 10 | < 10 | – | O=C(NCCN1CCCC1)Nc1ccc(Cl)cc1 | – | –
– | < 50 | > 10 | < 10 | 0.794 | CCc1c(C(=O)NCCc2ccc(N3CCCCC3)cc2)[nH]c2ccc(Cl)cc12 | 1 | 0.158
< 30 | < 50 | > 10 | < 10 | – | O=C(NCCc1cccnc1)Nc1ccc(Cl)cc1 | – | –
< 30 | < 50 | > 10 | < 10 | – | O=C(NC[C@H]1C[C@@H]1c1ccccc1)Nc1ccc(Cl)cc1 (relative stereo) | – | –
< 30 | < 50 | > 10 | < 10 | – | O=C(NCC(F)(F)c1ccccc1)Nc1ccc(Cl)cc1 | – | –
< 30 | < 50 | > 10 | < 10 | – | CC(C)(CNC(=O)Nc1ccc(Cl)cc1)c1ccccc1 | – | –
